The source made the active and inactive calls. The calls are words filed in the database; no cut-off is given here.
Experiments:
[1] = Dissociation constant in aqueous DMF.; assay type: physicochemical
How it was run: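 pKa obtained by UV spectroscopy in 20% aqueous DMF.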

Nucleic Acid = test: Binding constant for DNA by ethidium bromide displacement; assay type: nucleic-acid assay
L1210 [2] = test: In vitro concentration required to inhibit the growth of L1210 cells in culture by 50% following a 48 hr exposure.; assay type: functional; details: Mus musculus, L1210, 48 h; read-out: ID50 (the source's name)
Mus musculus [3] = species on record: Mus musculus; test: Percentage increase in life span of drug-treated tumor bearing controls was determined; assay type: functional
How it was run: (§1)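 Survival of drug-treated mice bearing ip-inoculated leukemia was compared with untreated tumor-bearing controls. The result is expressed as percentage increase in life span (ILS), and a value above 20% was taken as statistically significant.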

L1210 [4] = test: Dose of drug given intraperitoneally on a qd 1-5 schedule that provides the highest ILS value in mice bearing 10E6 ip inoculated L1210 leukemia cells; assay type: functional, Mus musculus
How it was run: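 Mice inoculated ip with 10⁶ L1210 leukemia cells; drug given ip daily on days 1-5 (qd 1-5). Optimal dose, in mg/kg/day, is the dose giving the highest increase in life span (ILS).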

P388 = test: Dose of drug given intraperitoneally on days 1, 5, and 9 that provides the highest ILS value in mice bearing 10E6 ip inoculated P388 leukemia cells in vivo
Mus musculus [5] = species on record: Mus musculus; test: Percentage increase in life span of drug-treated tumor bearing controls was determined no. in parentheses =no. of animals out of a 6 group that survived indefinitely; assay type: functional; how it was run: as §1
Mus musculus [6] = species on record: Mus musculus; test: Percentage increase in life span of drug-treated tumor bearing controls was determined no. in parentheses are the animals (out of a group of 6) that survived indefinitely; assay type: functional; how it was run: as §1
Mus musculus [7] = test: Dose of drug given intraperitoneally on days 1, 5, and 9 that provides the highest ILS value in mice bearing 10E6 ip inoculated P388 leukemia cells in vivo
L1210 [8] = test: Potency against L1210 leukemia cells in culture in vitro according to the NCI protocols Nanomolar concentration required to inhibit the growth of L1210 cells in culture by 50% following a 48 hr exposure; assay type: functional; details: Mus musculus, L1210, 48 h; read-out: ID50 (the source's name)
How it was run: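 L1210 leukaemia cells were grown in culture and exposed to drug for 48 h. The value is the drug concentration giving 50% growth inhibition, expressed in nanomolar.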

Mus musculus [9] = species on record: Mus musculus; test: Percentage increase in life span of drug-treated tumor bearing controls was determined; IN- Inactive at the highest dose tested; assay type: functional, organism-based

SMILES | Log K (Nucleic Acid) | IC50 (L1210 [2]) [nM] | ILS (Mus musculus [3]) [%] | OD (L1210 [4]) [mg/kg] | OD (P388) [mg/kg] | other results
CS(=O)(=O)Nc1ccc(Nc2c3ccccc3nc3ccccc23)c(OCCO)c1 | 5.91 | > 1700 | 67 | 62.5 | – | pKa [1]: 7.53
CCCCCS(=O)(=O)Nc1ccc(Nc2c3ccccc3nc3ccccc23)c(NC)c1 | 6.58 | 144 | 61 | – | 20 | –
CS(=O)(=O)Nc1ccc(Nc2c3ccccc3nc3ccccc23)c(NC2CCCCC2)c1 | 6.3 | 470 | – | – | 45 | –
CS(=O)(=O)Nc1ccc(Nc2c3ccccc3nc3ccccc23)c(N2CCCCC2)c1 | 5.69 | > 1600 | – | – | 100 | –
CS(=O)(=O)Nc1ccc(Nc2c3ccccc3nc3ccccc23)c(F)c1 | 5.65 | 800 | – | >500 | – | pKa [1]: 6.62
CCNc1cc(NS(C)(=O)=O)ccc1Nc1c2ccccc2nc2ccccc12 | 6.54 | 229 | 69 | – | 45 | –
CS(=O)(=O)Nc1ccc(Nc2c3ccccc3nc3ccccc23)c(NCC(O)CO)c1 (stereo unspecified) | 6.71 | 219 | 84 | – | 45 | –
CCCCCCCS(=O)(=O)Nc1ccc(Nc2c3ccccc3nc3ccccc23)c(NC)c1 | 6.44 | 397 | 47 | – | 45 | –
CS(=O)(=O)Nc1ccc(Nc2c3ccccc3nc3ccccc23)c(O)c1 | 5.53 | 4000 | 88 | 25 | – | pKa [1]: 7.56
CS(=O)(=O)Nc1ccc(Nc2c3ccccc3nc3ccccc23)c(N2CCOCC2)c1 | 5.26 | > 1600 | – | – | 100 | –
CCCCS(=O)(=O)Nc1ccc(Nc2c3ccccc3nc3ccccc23)c(NC)c1 | 6.66 | 102 | 67 | – | 45 | –
CN(CCO)c1cc(NS(C)(=O)=O)ccc1Nc1c2ccccc2nc2ccccc12 | 5.52 | 1400 | – | – | 100 | ILS (Mus musculus [5]): 100%
CNc1cc(NS(C)(=O)=O)ccc1Nc1c2ccccc2nc2ccccc12 | 6.42 | 71 | – | – | – | ILS (Mus musculus [6]): 152%; OD (Mus musculus [7]): 13.3 mg/kg
CCCCCNc1cc(NS(C)(=O)=O)ccc1Nc1c2ccccc2nc2ccccc12 | 6.42 | – | – | – | 30 | IC50 (L1210 [8]): 117 nM
CN(C)c1cc(NS(C)(=O)=O)ccc1Nc1c2ccccc2nc2ccccc12 | – | – | – | – | 166 | ILS (Mus musculus [5]): 210%
CS(=O)(=O)Nc1ccc(Nc2c3ccccc3nc3ccccc23)c(N)c1 | 6.28 | 1200 | 106 | 45 | – | –
CCCS(=O)(=O)Nc1ccc(Nc2c3ccccc3nc3ccccc23)c(NC)c1 | 6.61 | 86 | 73 | – | 20 | –
CCCCNc1cc(NS(C)(=O)=O)ccc1Nc1c2ccccc2nc2ccccc12 | 6.36 | 185 | – | – | 45 | –

SMILES | Log K (Nucleic Acid) | IC50 (L1210 [2]) [nM] | ILS (Mus musculus [3]) [%] | OD (L1210 [4]) [mg/kg] | OD (P388) [mg/kg] | other results
CCOc1cc(NS(C)(=O)=O)ccc1Nc1c2ccccc2nc2ccccc12 | 5.68 | 600 | 29 | 250 | – | pKa [1]: 7.55
CS(=O)(=O)Nc1ccc(Nc2c3ccccc3nc3ccccc23)cc1 | – | 35 | 107 | 45 | – | –
CC(=O)NNc1cc(NS(C)(=O)=O)ccc1Nc1c2ccccc2nc2ccccc12 | 5.89 | > 1500 | – | – | – | –
CCCCCCS(=O)(=O)Nc1ccc(Nc2c3ccccc3nc3ccccc23)c(NC)c1 | 6.41 | 443 | 36 | – | 100 | –
CS(=O)(=O)Nc1ccc(Nc2c3ccccc3nc3ccccc23)c(Cl)c1 | 5.45 | 1300 | – | >500 | – | –
Cc1cc(NS(C)(=O)=O)ccc1Nc1c2ccccc2nc2ccccc12 | 5.74 | 120 | 106 | 97 | – | –
CCCCCCNc1cc(NS(C)(=O)=O)ccc1Nc1c2ccccc2nc2ccccc12 | 6.36 | 136 | – | – | 60 | –
CS(=O)(=O)Nc1ccc(Nc2c3ccccc3nc3ccccc23)c([N+](=O)[O-])c1 | 5.61 | 9000 | – | >500 | – | ILS (Mus musculus [9]): inactive
CCCNc1cc(NS(C)(=O)=O)ccc1Nc1c2ccccc2nc2ccccc12 | 6.57 | 286 | – | – | 66 | –
CS(=O)(=O)Nc1ccc(Nc2c3ccccc3nc3ccccc23)c(NCCO)c1 | 6.49 | 86 | 89 | – | 45 | –
COc1cc(NS(C)(=O)=O)ccc1Nc1c2ccccc2nc2ccccc12 [AMSACRINE] | 5.57 | – | 114 | 6.7 | – | –
CC(C)Oc1cc(NS(C)(=O)=O)ccc1N=c1c2ccccc2[nH]c2ccccc12 | 5.17 | > 1700 | – | >500 | – | pKa [1]: 7.51
CCCCCCCNc1cc(NS(C)(=O)=O)ccc1Nc1c2ccccc2nc2ccccc12 | 6.54 | 181 | – | – | 45 | –
CCS(=O)(=O)Nc1ccc(Nc2c3ccccc3nc3ccccc23)c(NC)c1 | 6.62 | 43 | 99 | – | 13.3 | –
CCN(CC)c1cc(NS(C)(=O)=O)ccc1Nc1c2ccccc2nc2ccccc12 | 5.35 | 4600 | – | – | 100 | –
CS(=O)(=O)Nc1ccc(Nc2c3ccccc3nc3ccccc23)c(N2CCCC2)c1 | 5.49 | 1300 | – | – | 45 | –
CCCCCCCCS(=O)(=O)Nc1ccc(Nc2c3ccccc3nc3ccccc23)c(NC)c1 | 6.51 | 217 | 42 | – | 30 | –

Source: ChEMBL document CHEMBL1122589 (J Med Chem, 1984)
